According to ChEMBL document CHEMBL1133575 (J Med Chem, 2000):

Columns and labels:
[1] = biological target: T1, Sodium-dependent dopamine transporter (Rattus norvegicus, UniProt P23977); assay: Inhibition of [3H]DA Uptake at Dopamine transporter in rat cortex was measured by liquid scintillation spectrometry; assay type: tissue-based
[2] = biological target: T1, Sodium-dependent dopamine transporter; assay: Binding Affinity to cocaine site of Dopamine transporter in caudate nuclei which was homogenized and incubated with [3H]mazindol.
Procedure, shortened: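 Rat striatal membranes, washed in KRH buffer (pH 7.4, with 0.01 mM nialamide) and frozen at −80 °C, thawed at 75–125 ug protein/mL. Incubated with [3H]mazindol plus competitor for 60 min at 4 °C. […] Separated by GF/C filtration and counted by scintillation. IC50 fitted with LIGAND.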

[3] = biological target: T1, Sodium-dependent dopamine transporter; assay: Inhibition of [3H]DA Uptake at dopamine transporter in rat cortex was measured by liquid scintillation spectrometry; assay type: tissue-based
[4] = biological target: Sodium-dependent dopamine transporter (Homo sapiens, UniProt Q01959); assay: Binding Affinity to cocaine site of dopamine transporter in caudate nuclei which was homogenized and incubated with [3H]mazindol.
Chain of Sodium-dependent dopamine transporter (Homo sapiens, UniProt Q01959) (Q01959 whole entry): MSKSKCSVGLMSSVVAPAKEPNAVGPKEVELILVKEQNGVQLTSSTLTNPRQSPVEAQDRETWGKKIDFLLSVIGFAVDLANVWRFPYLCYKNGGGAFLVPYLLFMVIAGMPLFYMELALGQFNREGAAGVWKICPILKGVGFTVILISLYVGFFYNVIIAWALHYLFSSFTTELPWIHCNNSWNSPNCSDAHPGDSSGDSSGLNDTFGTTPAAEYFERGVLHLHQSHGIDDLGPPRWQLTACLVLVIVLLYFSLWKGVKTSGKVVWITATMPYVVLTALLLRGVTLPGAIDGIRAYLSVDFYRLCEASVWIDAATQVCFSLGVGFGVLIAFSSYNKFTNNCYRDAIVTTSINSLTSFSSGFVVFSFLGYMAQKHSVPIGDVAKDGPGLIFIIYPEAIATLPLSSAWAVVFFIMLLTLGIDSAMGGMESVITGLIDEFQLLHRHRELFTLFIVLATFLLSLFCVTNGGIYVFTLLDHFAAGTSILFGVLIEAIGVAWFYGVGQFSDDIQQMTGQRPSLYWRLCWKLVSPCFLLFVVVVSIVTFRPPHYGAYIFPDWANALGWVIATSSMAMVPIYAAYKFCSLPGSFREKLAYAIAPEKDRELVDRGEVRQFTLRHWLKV

[5] = biological target: Norepinephrine transporter (Rattus norvegicus, UniProt Q9WTR4); assay: Compound was tested for Inhibition of [3H]NE Uptake in rat parietal/occipital cortex
Chain of Norepinephrine transporter (Q9WTR4 whole entry): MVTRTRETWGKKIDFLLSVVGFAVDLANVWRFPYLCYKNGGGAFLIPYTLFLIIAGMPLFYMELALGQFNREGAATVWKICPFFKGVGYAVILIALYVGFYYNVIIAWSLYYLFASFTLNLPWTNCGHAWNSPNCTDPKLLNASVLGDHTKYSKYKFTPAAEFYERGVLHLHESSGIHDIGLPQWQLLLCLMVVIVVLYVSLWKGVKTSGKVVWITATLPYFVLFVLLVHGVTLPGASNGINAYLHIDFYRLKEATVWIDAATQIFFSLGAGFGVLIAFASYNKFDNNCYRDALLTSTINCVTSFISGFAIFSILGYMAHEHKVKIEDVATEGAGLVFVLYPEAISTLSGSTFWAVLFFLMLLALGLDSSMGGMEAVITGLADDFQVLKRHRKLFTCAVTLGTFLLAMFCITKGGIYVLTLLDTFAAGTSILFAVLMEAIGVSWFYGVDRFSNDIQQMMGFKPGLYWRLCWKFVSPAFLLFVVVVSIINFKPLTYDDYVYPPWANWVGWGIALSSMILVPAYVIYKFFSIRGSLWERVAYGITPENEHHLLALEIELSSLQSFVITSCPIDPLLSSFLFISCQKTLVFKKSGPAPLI
Procedure, shortened: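 [3H]NE uptake used rat parietal/occipital cortex synaptosomes in modified KRH buffer. Drug was preincubated for 30 min at 37 °C, then radiolabel was added for 5 min. Uptake was stopped with cold sodium-free buffer, filtered and counted by liquid scintillation. Specific uptake was defined with 1 uM desipramine.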

[6] = biological target: Sodium-dependent serotonin transporter (Rattus norvegicus, UniProt P31652); assay: Compound was tested for Inhibition of [3H]5-HT Uptake in rat mid brain.; assay type: tissue-based
Chain of Sodium-dependent serotonin transporter (P31652 whole entry): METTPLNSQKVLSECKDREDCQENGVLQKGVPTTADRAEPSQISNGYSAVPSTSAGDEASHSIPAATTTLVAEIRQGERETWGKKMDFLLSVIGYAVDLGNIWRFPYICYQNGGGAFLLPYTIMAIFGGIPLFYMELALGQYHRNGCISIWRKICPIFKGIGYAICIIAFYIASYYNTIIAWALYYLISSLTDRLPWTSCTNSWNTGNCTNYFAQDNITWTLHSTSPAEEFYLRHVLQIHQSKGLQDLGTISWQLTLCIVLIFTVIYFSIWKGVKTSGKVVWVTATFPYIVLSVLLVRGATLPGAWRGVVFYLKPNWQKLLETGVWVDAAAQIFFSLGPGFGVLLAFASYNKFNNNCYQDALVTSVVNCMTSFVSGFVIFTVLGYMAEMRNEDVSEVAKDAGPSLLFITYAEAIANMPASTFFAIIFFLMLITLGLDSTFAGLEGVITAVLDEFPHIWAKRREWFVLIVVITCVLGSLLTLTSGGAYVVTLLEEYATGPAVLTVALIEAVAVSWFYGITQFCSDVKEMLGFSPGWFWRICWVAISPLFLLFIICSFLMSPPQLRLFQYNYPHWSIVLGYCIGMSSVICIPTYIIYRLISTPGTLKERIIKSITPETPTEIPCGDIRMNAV
Procedure, shortened: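 [3H]5-HT uptake used rat midbrain synaptosomes in modified KRH buffer. Drug was preincubated for 30 min at 37 °C, then tritiated substrate was added for 5 min. Uptake was stopped in cold sodium-free buffer, filtered and counted by scintillation. Specific uptake was defined with 10 uM fluoxetine.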

T1 sequence (P23977 whole entry): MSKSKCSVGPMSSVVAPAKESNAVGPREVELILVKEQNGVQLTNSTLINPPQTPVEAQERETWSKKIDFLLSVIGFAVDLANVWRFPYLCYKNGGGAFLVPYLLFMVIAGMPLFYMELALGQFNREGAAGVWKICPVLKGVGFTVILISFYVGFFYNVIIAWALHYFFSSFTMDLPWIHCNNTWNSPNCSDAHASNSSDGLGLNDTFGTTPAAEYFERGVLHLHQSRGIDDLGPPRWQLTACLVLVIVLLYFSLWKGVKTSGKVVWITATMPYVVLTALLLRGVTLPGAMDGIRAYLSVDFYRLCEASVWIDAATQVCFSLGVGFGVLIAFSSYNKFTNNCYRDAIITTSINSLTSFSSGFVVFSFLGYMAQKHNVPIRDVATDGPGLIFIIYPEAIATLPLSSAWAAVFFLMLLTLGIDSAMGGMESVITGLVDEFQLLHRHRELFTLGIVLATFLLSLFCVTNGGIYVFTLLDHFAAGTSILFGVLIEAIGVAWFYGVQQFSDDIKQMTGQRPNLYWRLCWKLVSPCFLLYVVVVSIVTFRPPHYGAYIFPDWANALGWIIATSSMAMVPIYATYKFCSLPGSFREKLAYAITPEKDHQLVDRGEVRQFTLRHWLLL

**Q.** Which results are given for CN1CCC(O)(c2ccccc2)C(C(=O)c2ccccc2)C1 (stereo not given)?
**A.** Ki [1]: 2.59 µM; Ki [2]: 4.42 µM

**Q.** Which results are given for CN1CCC(O)(c2ccc(Cl)cc2Cl)C([C@@H](O)c2ccc(Cl)cc2Cl)C1 (stereo not given in full)?
**A.** Ki [3]: 7.52 µM; Ki [4]: 4.35 µM

**Q.** CN1CCC(O)(c2ccc(Cl)cc2Cl)C(C(=O)c2ccc(Cl)cc2Cl)C1 (stereo not given) was tested. Which Ki [3] did it give?
**A.** 5.85 µM

**Q.** With Cc1ccc(C(=O)C2CN(C)CCC2(O)c2ccc(C)cc2)cc1 (stereo not given) as the compound, how does the Ki [5] read?
**A.** 3.86 µM

**Q.** And the Ki [6]?
**A.** 1.63 µM

**Q.** And the Ki [1]?
**A.** 0.36 µM

**Q.** And the Ki [2]?
**A.** 0.492 µM

**Q.** With CN1CCC(O)(c2ccc(Cl)c(Cl)c2)C(C(=O)c2ccc(Cl)c(Cl)c2)C1 (stereo not given) as the compound, how does the Ki [5] read?
**A.** 0.177 µM

**Q.** What about the Ki [6] of the same compound?
**A.** 2.38 µM

**Q.** What about the Ki [3] of the same compound?
**A.** 0.051 µM

**Q.** What about the Ki [4] of the same compound?
**A.** 0.0109 µM

**Q.** With Cc1ccc(C2OC(=O)OC3(c4ccc(C)cc4)CCN(C)CC23)cc1 (stereo not given) as the compound, how does the Ki [3] read?
**A.** 9.48 µM

**Q.** For Cc1ccc([C@H](O)C2CN(C)CCC2(O)c2ccc(C)cc2)cc1 (stereo not given in full), which Ki [3] is on record?
**A.** 15.8 µM

**Q.** What about the Ki [4] of the same compound?
**A.** 10.7 µM

**Q.** For CN1CCC(O)(c2ccc(Cl)c(Cl)c2)C([C@@H](O)c2ccc(Cl)c(Cl)c2)C1 (stereo not given in full), which Ki [3] is on record?
**A.** 4.22 µM

**Q.** And the Ki [4]?
**A.** 4.14 µM

**Q.** CN1CCC(O)(c2ccc(F)cc2)C(C(=O)c2ccc(F)cc2)C1 (stereo not given) [FLAZALONE] was tested. Which Ki [3] did it give?
**A.** 4.2 µM

**Q.** What about the Ki [4] of the same compound?
**A.** 5.7 µM
